Columns and labels:
[1] = molecular target: Glycogen synthase kinase-3 alpha (Homo sapiens, UniProt P49840); assay: Inhibition of human GSKalpha S449A mutant (2 to 3nd residues) using YRRAAVPPSPSLSRHSSPHQS(p) EDEEE as substrate incubated for 40 mins in presence of [gamma-33P]-ATP by scintillation counting method
In short: (§1)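 Outsourced radioisotope (HotSpot) kinase assay run by a contract lab, with ATP at the kinase's Km(ATP). The IC50 was converted to an apparent Ki by the Cheng-Prusoff equation, Ki = IC50/(1+[ATP]/Km(ATP)), using the experimentally determined Km(ATP).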

[2] = molecular target: Glycogen synthase kinase-3 beta (Homo sapiens, UniProt P49841); assay: Inhibition of human GSKbeta H350L mutant (2 to 3nd residues) using YRRAAVPPSPSLSRHSSPHQS(p) EDEEE as substrate incubated for 40 mins in presence of [gamma-33P]-ATP by scintillation counting method; in short: as §1
Glycogen synthase kinase-3 beta, sequence (P49841 whole entry): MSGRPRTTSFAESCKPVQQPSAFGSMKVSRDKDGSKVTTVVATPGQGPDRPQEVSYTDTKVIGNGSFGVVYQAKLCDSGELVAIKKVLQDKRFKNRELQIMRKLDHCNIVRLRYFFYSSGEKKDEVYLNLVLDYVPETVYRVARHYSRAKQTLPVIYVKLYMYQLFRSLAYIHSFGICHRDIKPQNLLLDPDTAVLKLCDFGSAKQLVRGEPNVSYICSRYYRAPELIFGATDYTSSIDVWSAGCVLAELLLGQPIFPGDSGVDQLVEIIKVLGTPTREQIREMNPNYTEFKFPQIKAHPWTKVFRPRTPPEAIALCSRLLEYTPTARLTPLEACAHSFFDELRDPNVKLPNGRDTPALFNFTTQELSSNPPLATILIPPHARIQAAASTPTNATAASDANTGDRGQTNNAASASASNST

[3] = molecular target: Protein kinase C theta type (Homo sapiens, UniProt Q04759); assay: Inhibition of human full length PKCtheta using histone H1 as substrate incubated for 40 mins in presence of [gamma-33P]-ATP by scintillation counting method
Protein kinase C theta type, sequence (Q04759 whole entry): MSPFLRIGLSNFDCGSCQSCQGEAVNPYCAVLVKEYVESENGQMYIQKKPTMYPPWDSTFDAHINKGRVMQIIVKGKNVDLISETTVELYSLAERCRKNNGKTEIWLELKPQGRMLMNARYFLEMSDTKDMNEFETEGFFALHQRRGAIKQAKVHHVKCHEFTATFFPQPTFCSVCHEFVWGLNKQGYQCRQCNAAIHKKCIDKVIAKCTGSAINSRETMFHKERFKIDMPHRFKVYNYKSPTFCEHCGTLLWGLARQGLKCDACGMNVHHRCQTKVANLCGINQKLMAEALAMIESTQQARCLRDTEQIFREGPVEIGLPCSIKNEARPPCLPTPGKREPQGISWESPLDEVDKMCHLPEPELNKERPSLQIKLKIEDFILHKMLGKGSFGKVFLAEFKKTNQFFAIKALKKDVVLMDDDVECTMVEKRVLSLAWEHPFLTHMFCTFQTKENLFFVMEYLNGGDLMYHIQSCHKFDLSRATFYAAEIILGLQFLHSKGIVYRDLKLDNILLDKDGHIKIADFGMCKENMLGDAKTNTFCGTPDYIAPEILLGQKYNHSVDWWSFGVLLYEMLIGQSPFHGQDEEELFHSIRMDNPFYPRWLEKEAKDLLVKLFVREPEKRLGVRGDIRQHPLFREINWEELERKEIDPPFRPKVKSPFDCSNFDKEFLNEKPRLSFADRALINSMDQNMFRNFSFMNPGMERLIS
In short: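 IC50 measured in a contracted radiometric kinase assay with ATP at the experimentally determined Km(ATP) of each kinase. Apparent Ki was derived by Cheng-Prusoff: Ki = IC50/(1+[ATP]/Km(ATP)).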

HL-60 = assay: Growth inhibition human HL-60 cells after 72 hrs by resazurin or MTT assay; format: functional
In short: (§2)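 Tumour cell lines kept in RPMI-1640, DMEM or MEM with 10% FBS at 37 °C, 5% CO2, mycoplasma-free. Exposure lasted 72 h. Viability was read by MTT for adherent solid-tumour lines and by resazurin for suspension leukaemia lines. GI50 came from nonlinear regression, given as mean ± standard deviation of at least two replicates unless stated otherwise.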

Kasumi 1 = assay: Growth inhibition human Kasumi-1 cells after 72 hrs by resazurin or MTT assay; format: functional; in short: as §2
KG-1 = assay: Growth inhibition human KG-1 cells after 72 hrs by resazurin or MTT assay; format: functional; in short: as §2
KG-1a = assay: Growth inhibition human KG-1a cells after 72 hrs by resazurin or MTT assay; format: functional; in short: as §2
MOLM-13 = assay: Growth inhibition human MOLM-13 cells after 72 hrs by resazurin or MTT assay; format: functional; in short: as §2
NB-4 = assay: Growth inhibition human NB4 cells after 72 hrs by resazurin or MTT assay; format: functional; in short: as §2
[4] = Effect on total STAT1 level in human MV4-11 cells at 1 to 5 times of GI50 concentration after 2 hrs by Western blot analysis; format: ADME, cell-based; settings: mv4-11, 2 h
[5] = Growth inhibition human PL-21 cells after 72 hrs by resazurin or MTT assay; format: functional, PL21; in short: as §2
THP-1 = assay: Growth inhibition human THP1 cells after 72 hrs by resazurin or MTT assay; format: functional; in short: as §2
U-937 = assay: Growth inhibition human U-937 cells after 72 hrs by resazurin or MTT assay; format: functional; in short: as §2
COLO 205 = assay: Growth inhibition human COLO 205 cells after 72 hrs by resazurin or MTT assay; format: functional; in short: as §2
HT-29 = assay: Growth inhibition human HT-29 cells after 72 hrs by resazurin or MTT assay; format: functional; in short: as §2
A2780 = assay: Growth inhibition human A2780 cells after 72 hrs by resazurin or MTT assay; format: functional; in short: as §2
MCF7 = assay: Growth inhibition human MCF7 cells after 72 hrs by resazurin or MTT assay; format: functional; in short: as §2
MDA-MB-453 = assay: Growth inhibition human MDA-MB-453 cells after 72 hrs by resazurin or MTT assay; format: functional; in short: as §2
[6] = Cmax in Sprague-Dawley rat at 5 mg/kg, iv measured up to 24 hrs by LC-MS/MS analysis; format: ADME, organism-based; set-up: route intravenous, dose 5 mg/kg, time <=24; settings: in vivo
[7] = Tmax in Sprague-Dawley rat at 5 mg/kg, iv measured up to 24 hrs by LC-MS/MS analysis; format: ADME, organism-based; settings: in vivo
[8] = AUC in Sprague-Dawley rat at 5 mg/kg, iv measured up to 24 hrs by LC-MS/MS analysis; format: ADME, organism-based; set-up: route intravenous, dose 5 mg/kg, time <=24; settings: in vivo
[9] = Volume of distribution at steady state in Sprague-Dawley rat at 5 mg/kg, iv measured up to 24 hrs by LC-MS/MS analysis; format: ADME, organism-based; settings: in vivo, read-out: Vdss
[10] = Clearance in Sprague-Dawley rat at 5 mg/kg, iv measured up to 24 hrs by LC-MS/MS analysis; format: ADME, organism-based; settings: in vivo
[11] = Cmax in Sprague-Dawley rat at 20 mg/kg, po measured up to 24 hrs by LC-MS/MS analysis; format: ADME, organism-based; set-up: route oral, dose 20 mg/kg, time <=24; settings: in vivo
[12] = Tmax in Sprague-Dawley rat at 20 mg/kg, po measured up to 24 hrs by LC-MS/MS analysis; format: ADME, organism-based; settings: in vivo
[13] = Half life in Sprague-Dawley rat at 20 mg/kg, po measured up to 24 hrs by LC-MS/MS analysis; format: ADME, organism-based; settings: in vivo
[14] = Oral bioavailability in Sprague-Dawley rat at 20 mg/kg measured up to 24 hrs by LC-MS/MS analysis; format: ADME, organism-based; settings: in vivo
[15] = Toxicity in BALB/c mouse assessed as interstitial pneumonitis in lung at 70 mg/kg, po administered once daily for 7 days and measured on day 15; format: organism-based; settings: in vivo, 168 h, time 7 day
[16] = Toxicity in BALB/c mouse assessed as increase in number of alveolar macrophages at 70 mg/kg, po administered once daily for 7 days and measured on day 15; format: organism-based; settings: in vivo, 168 h, time 7 day
[17] = Toxicity in BALB/c mouse assessed as vasculitis in blood vessels at 70 mg/kg, po administered once daily for 7 days and measured on day 15; format: organism-based; settings: in vivo, 168 h, time 7 day
[18] = Toxicity in BALB/c mouse assessed as pathological alterations in lung at 70 mg/kg, po administered once daily for 7 days and measured on day 15; format: organism-based; settings: in vivo, 168 h, time 7 day
[19] = Toxicity in BALB/c mouse assessed as B cells at 70 mg/kg, po administered once daily for 7 days and measured on day 15 by flow cytometric analysis; format: organism-based; settings: in vivo, 168 h, time 7 day
[20] = Toxicity in BALB/c mouse assessed as dendritic cells at 70 mg/kg, po administered once daily for 7 days and measured on day 15 by flow cytometric analysis; format: organism-based; settings: in vivo, 168 h, time 7 day
[21] = Toxicity in BALB/c mouse assessed as granulocytes at 70 mg/kg, po administered once daily for 7 days and measured on day 15 by flow cytometric analysis; format: organism-based; settings: in vivo, 168 h, time 7 day
[22] = Toxicity in BALB/c mouse assessed as monocytes at 70 mg/kg, po administered once daily for 7 days and measured on day 15 by flow cytometric analysis; format: organism-based; settings: in vivo, 168 h, time 7 day
[23] = Toxicity in BALB/c mouse assessed as macrophages at 70 mg/kg, po administered once daily for 7 days and measured on day 15 by flow cytometric analysis; format: organism-based; settings: in vivo, 168 h, time 7 day
[24] = Toxicity in BALB/c mouse assessed as neutrophils at 70 mg/kg, po administered once daily for 7 days and measured on day 15 by flow cytometric analysis; format: organism-based; settings: in vivo, 168 h, time 7 day
[25] = Toxicity in BALB/c mouse assessed as increase in CD3-T cells at 70 mg/kg, po administered once daily for 7 days and measured on day 15 by flow cytometric analysis; format: organism-based; settings: in vivo, 168 h, time 7 day

Glycogen synthase kinase-3 alpha, sequence (P49840 whole entry): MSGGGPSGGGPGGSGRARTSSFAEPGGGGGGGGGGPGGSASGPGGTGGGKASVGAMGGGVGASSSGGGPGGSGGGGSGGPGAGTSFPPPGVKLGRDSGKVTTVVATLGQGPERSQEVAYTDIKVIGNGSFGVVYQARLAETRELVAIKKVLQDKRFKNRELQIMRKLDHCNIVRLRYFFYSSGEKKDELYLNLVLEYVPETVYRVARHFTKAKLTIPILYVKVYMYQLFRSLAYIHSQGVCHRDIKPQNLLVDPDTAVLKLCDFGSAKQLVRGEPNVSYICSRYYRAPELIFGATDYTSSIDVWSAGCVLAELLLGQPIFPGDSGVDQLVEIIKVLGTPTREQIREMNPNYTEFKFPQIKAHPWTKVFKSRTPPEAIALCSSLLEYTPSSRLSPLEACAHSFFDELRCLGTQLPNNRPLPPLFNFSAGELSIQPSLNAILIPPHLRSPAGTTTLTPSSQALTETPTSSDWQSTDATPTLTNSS

With `Cn1cc(-c2ccc(-c3cncc(Cl)c3N3CCC4(CCNC4=O)CC3)cc2)cn1` the Ki [1] was 0.231 µM, the Ki [2] was 0.345 µM and the Ki [3] was 0.061 µM. For the same compound, the GI50 (HL-60) was over 50 µM, the GI50 (Kasumi 1) was 37 µM and the GI50 (KG-1) was 19.98 µM. For the same compound, the GI50 (KG-1a) was 32.71 µM, the GI50 (MOLM-13) was 2.8 µM and the GI50 (NB-4) was over 50 µM. For the same compound, the Activity [4] was “Non-Toxic”, the GI50 [5] was 13.8 µM and the GI50 (THP-1) was over 50 µM. The GI50 (U-937) was 22.4 µM, the GI50 (COLO 205) was 37.7 µM and the GI50 (HT-29) was 48.6 µM. It also gave a GI50 (A2780) of 35.9 µM, a GI50 (MCF7) of over 50 µM and a GI50 (MDA-MB-453) of 43.1 µM. It also gave a Cmax [6] of 10.6 µM, a Tmax [7] of 4.2 min and an AUC at 24 h [8] of 10.5 µM·h. It also gave a Vd [9] of 1.38 L/kg, a clearance [10] of 20 mL/min/kg and a Cmax [11] of 4.06 µM. For the same compound, the Tmax [12] was 1.33 h, the half-life [13] was 4.24 h and the bioavailability [14] was 41%. For the same compound, the Activity [15] was “Toxic”, the Activity [16] was “Toxic” and the Activity [17] was “Toxic”. For the same compound, the Activity [18] was “Toxic”, the Activity [19] was “Non-Toxic” and the Activity [20] was “Non-Toxic”. The Activity [21] was “Non-Toxic”, the Activity [22] was “Non-Toxic” and the Activity [23] was “Non-Toxic”. The Activity [24] was “Non-Toxic” and the Activity [25] was “Toxic”.

`O=C1NCCC12CCN(c1c(Cl)cncc1-c1cc3ccccc3o1)CC2` showed a Ki [1] of 0.013 µM, a Ki [2] of 0.004 µM and a Ki [3] of 0.109 µM. It also gave a GI50 (HL-60) of 35.3 µM, a GI50 (Kasumi 1) of over 50 µM and a GI50 (KG-1) of 7.13 µM. For the same compound, the GI50 (KG-1a) was 19.55 µM, the GI50 (MOLM-13) was 6.18 µM and the GI50 (NB-4) was 40.8 µM. For the same compound, the Activity [4] was “Non-Toxic”, the GI50 [5] was 25.4 µM and the GI50 (THP-1) was over 50 µM. It also gave a GI50 (U-937) of 1.36 µM, a GI50 (COLO 205) of over 50 µM and a GI50 (HT-29) of 44.2 µM. The GI50 (A2780) was 21.4 µM, the GI50 (MCF7) was over 50 µM and the GI50 (MDA-MB-453) was 23.3 µM. The Cmax [6] was 14.4 µM, the Tmax [7] was 2.4 min and the AUC at 24 h [8] was 9.7 µM·h. It also gave a Vd [9] of 1.11 L/kg, a clearance [10] of 23.2 mL/min/kg and a Cmax [11] of 2.77 µM. For the same compound, the Tmax [12] was 2.75 h, the half-life [13] was 2.24 h and the bioavailability [14] was 38%. For the same compound, the Activity [15] was “Non-Toxic”, the Activity [16] was “Non-Toxic” and the Activity [17] was “Non-Toxic”. For the same compound, the Activity [18] was “Non-Toxic”, the Activity [19] was “Non-Toxic” and the Activity [20] was “Non-Toxic”. The Activity [21] was “Non-Toxic”, the Activity [22] was “Non-Toxic” and the Activity [23] was “Non-Toxic”. The Activity [24] was “Non-Toxic” and the Activity [25] was “Toxic”.

From ChEMBL document CHEMBL4732199, “Potent and orally bioavailable CDK8 inhibitors: Design, synthesis, structure-activity relationship analysis and biological evaluation” (Eur J Med Chem, 2021)
